In ChEMBL document CHEMBL4732224, “Structure activity refinement of phenylsulfonyl piperazines as antimalarials that block erythrocytic invasion” (Eur J Med Chem, 2021):

How the values were obtained:
Plasmodium falciparum [1] = assay: Antimalarial activity against Plasmodium falciparum 3D7 incubated for 72 hrs by LDH assay; assay type: functional, organism-based; settings: 3D7, 72 h
Method in brief: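 Asexual blood-stage P. falciparum 3D7 parasites were cultured with compound for 72 h, and viability was read by lactate dehydrogenase (LDH) activity.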

HepG2 = assay: Cytotoxicity against human HePG2 cells assessed as growth inhibition after 48 hrs by Cell Titer-Glo assay; assay type: cell-based; settings: HepG2, 48 h
Plasmodium falciparum [2] = assay: Antimalarial activity against Plasmodium falciparum NF54 late stage ([…]) expressing Pfs16-LUC-GFP assessed as growth inhibition by high content imaging assay; assay type: functional, organism-based
Plasmodium falciparum [3] = assay: Antimalarial activity against asexual blood stage of chloroquine-resistant Plasmodium falciparum 7G8 assessed as reduction in cell viability after 72 hrs by EtBr staining based flow cytometric analysis; assay type: functional, organism-based; settings: 7G8, 72 h
Plasmodium falciparum [4] = assay: Antimalarial activity against asexual blood stage of chloroquine-resistant Plasmodium falciparum Dd2 assessed as reduction in cell viability after 72 hrs by EtBr staining based flow cytometric analysis; assay type: functional, organism-based; settings: Dd2, 72 h
Plasmodium knowlesi = assay: Antimalarial activity against asexual blood stage of Plasmodium knowlesi YHI assessed as reduction in cell viability after 48 hrs by EtBr staining based flow cytometric analysis; assay type: functional, organism-based
Plasmodium falciparum [5] = assay: Antimalarial activity against Plasmodium falciparum NF54 late stage ([…]) expressing Pfs16-LUC-GFP assessed as growth inhibition at 20 uM by high content imaging assay relative to control; assay type: functional; settings: read-out: GI
Plasmodium falciparum [6] = assay: Antimalarial activity against asexual blood stage of artemisinin-resistant Plasmodium falciparum Cam3.12539T cambodian isolate assessed as reduction in cell viability after 72 hrs by EtBr staining based flow cytometric analysis; assay type: functional, organism-based; settings: Cam3.12539T cambodian isolat
Plasmodium falciparum [7] = assay: Antimalarial activity against Plasmodium falciparum NF54 early stage (1 to 3) expressing Pfs16-LUC-GFP assessed as growth inhibition by high content imaging assay; assay type: functional, organism-based
Plasmodium falciparum [8] = assay: Antimalarial activity against asexual blood stage of Mefloquine-resistant Plasmodium falciparum W2mef assessed as reduction in cell viability after 72 hrs by EtBr staining based flow cytometric analysis; assay type: functional, organism-based
Plasmodium falciparum [9] = assay: Antimalarial activity against asexual blood stage of Plasmodium falciparum 3D7 assessed as reduction in cell viability after 72 hrs by EtBr staining based flow cytometric analysis; assay type: functional, organism-based; settings: 3D7, 72 h
[10] = Intrinsic clearance in mouse liver microsomes at 1 uM in presence of NADPH measured up to 60 mins by LC-MS analysis; assay type: ADME, Microsome; settings: read-out: CLH

In the case of `COc1ccc(S(=O)(=O)N2CCN(C(C)C(=O)N3CCCC3)CC2)cc1` (configuration not stated), the EC50 (Plasmodium falciparum [1]) is reported as > 10 µM.
With `CC(C)(C)c1ccc(S(=O)(=O)N2CCN(C(C)(C)C(=O)N3CCCC3)CC2)cc1` the EC50 (HepG2) was > 40 µM and the EC50 (Plasmodium falciparum [1]) was 7.5 µM.
With `CC(C(=O)N1CCCC1)N1CCN(S(=O)(=O)c2ccc(C3CC3)cc2)CC1` (configuration not stated) the EC50 (Plasmodium falciparum [1]) was > 10 µM.
In the case of `Cc1ccc(S(=O)(=O)N2CCN(C(C)C(=O)N3CCCC3)CC2)cc1` (configuration not stated), the EC50 (Plasmodium falciparum [1]) is reported as > 10 µM.
With `CC(C(=O)N1C[C@H]2CCC[C@H]2C1)N1CCN(S(=O)(=O)c2ccc(C(C)(C)C)cc2)CC1` (some centres not stated) the EC50 (HepG2) was > 40 µM and the EC50 (Plasmodium falciparum [1]) was 0.81 µM.
For `C[C@H](C(=O)N1CCCCC1)N1CCN(S(=O)(=O)c2ccc(C(C)(C)C)cc2)CC1`, the EC50 (HepG2) was > 40 µM and the EC50 (Plasmodium falciparum [1]) was 6.9 µM.
Compound `CC(C(=O)N1CCc2ccccc2C1)N1CCN(S(=O)(=O)c2ccc(C(C)(C)C)cc2)CC1` (configuration not stated) has an EC50 (HepG2) of 29 µM and an EC50 (Plasmodium falciparum [1]) of 0.99 µM.
In the case of `CC(C(=O)N1Cc2ccccc2C1)N1CCN(S(=O)(=O)c2ccc(C(C)(C)C)cc2)CC1` (configuration not stated), the EC50 (HepG2) is reported as > 40 µM and the EC50 (Plasmodium falciparum [1]) is reported as 1 µM.
With `CC(C(=O)N1CCCC1)N1CCN(S(=O)(=O)c2cccc(C(C)(C)C)c2)CC1` (configuration not stated) the EC50 (HepG2) was > 40 µM and the EC50 (Plasmodium falciparum [1]) was 8.4 µM.
For `CC(C(=O)N1CCCc2ccccc21)N1CCN(S(=O)(=O)c2ccc(C(C)(C)C)cc2)CC1` (configuration not stated), the EC50 (HepG2) was > 40 µM and the EC50 (Plasmodium falciparum [1]) was 1.9 µM.
In the case of `CCN(CC)CCCC(C)Nc1ccnc2cc(Cl)ccc12` (configuration not stated) [CHLOROQUINE], the EC50 (Plasmodium falciparum [2]) is reported as > 10 µM, the EC50 (Plasmodium falciparum [3]) is reported as 0.32 µM and the EC50 (Plasmodium falciparum [4]) is reported as 0.58 µM. It also gave an EC50 (Plasmodium knowlesi) of 0.01 µM, an inhibition of growth at 20 µM (Plasmodium falciparum [5]) of 99% and an EC50 (Plasmodium falciparum [6]) of 0.56 µM. The EC50 (Plasmodium falciparum [7]) was 0.097 µM, the EC50 (Plasmodium falciparum [8]) was 0.25 µM and the EC50 (Plasmodium falciparum [9]) was 0.004 µM. The EC50 (Plasmodium falciparum [1]) was 21 µM.
For `CC(C(=O)N1CCCC1)N1CCN(S(=O)(=O)c2ccc(C(C)(C)C)cc2)CC1=O` (configuration not stated), the EC50 (Plasmodium falciparum [1]) was > 10 µM.
With `CC(C)(C)c1ccc(S(=O)(=O)N2CCN(C(Cc3ccccc3)C(=O)N3CCCC3)CC2)cc1` (configuration not stated) the EC50 (Plasmodium falciparum [1]) was > 10 µM.
With `CC(C(=O)N1CCc2ccccc21)N1CCN(S(=O)(=O)c2ccc(C(C)(C)C)cc2)CC1` (configuration not stated) the EC50 (HepG2) was > 40 µM and the EC50 (Plasmodium falciparum [1]) was 0.93 µM.
In the case of `CCC(C)c1ccc(S(=O)(=O)N2CCN(C(C)C(=O)N3CCCC3)CC2)cc1` (configuration not stated), the EC50 (HepG2) is reported as > 40 µM and the EC50 (Plasmodium falciparum [1]) is reported as 9.1 µM.
For `CC(C(=O)N1CCc2ncccc2C1)N1CCN(S(=O)(=O)c2ccc(C(C)(C)C)cc2)CC1` (configuration not stated), the EC50 (HepG2) was > 40 µM and the EC50 (Plasmodium falciparum [1]) was 2.6 µM.
For `CC(C(=O)N1CCCC1)N1CCN(S(=O)(=O)c2ccc(OC(F)(F)F)cc2)CC1` (configuration not stated), the EC50 (Plasmodium falciparum [1]) was > 10 µM.
In the case of `CC(C(=O)N1CC2CC2C1)N1CCN(S(=O)(=O)c2ccc(C(C)(C)C)cc2)CC1` (configuration not stated), the EC50 (HepG2) is reported as > 40 µM and the EC50 (Plasmodium falciparum [1]) is reported as 0.33 µM.
For `CC(C(=O)N1CCCC1)N1CCN(S(=O)(=O)c2ccc(CC(F)(F)F)cc2)CC1` (configuration not stated), the EC50 (Plasmodium falciparum [1]) was > 10 µM.
With `CC(C(=O)N1CCCC1)N1CC2(C1)CN(S(=O)(=O)c1ccc(C(C)(C)C)cc1)C2` (configuration not stated) the EC50 (Plasmodium falciparum [1]) was > 10 µM.
With `CCN(CC)C(=O)C(C)N1CCN(S(=O)(=O)c2ccc(C(C)(C)C)cc2)CC1` (configuration not stated) the EC50 (HepG2) was > 40 µM and the EC50 (Plasmodium falciparum [1]) was 1.8 µM.
In the case of `CC(C(=O)N1CCc2cccnc2C1)N1CCN(S(=O)(=O)c2ccc(C(C)(C)C)cc2)CC1` (configuration not stated), the EC50 (HepG2) is reported as > 40 µM and the EC50 (Plasmodium falciparum [1]) is reported as 1.9 µM.
In the case of `CN(C(=O)N1CCCC1)C1CCN(S(=O)(=O)c2ccc(C(C)(C)C)cc2)CC1`, the EC50 (Plasmodium falciparum [1]) is reported as > 10 µM.
In the case of `CC(C(=O)N1CCCC1)N1CCN(S(=O)(=O)c2ccc(C3(C(F)(F)F)CC3)cc2)CC1` (configuration not stated), the EC50 (Plasmodium falciparum [1]) is reported as > 10 µM.
In the case of `C[C@H](C(=O)N1CCCC1)N1CCN(S(=O)(=O)c2ccc(C(C)(C)C)cc2)CC1`, the EC50 (HepG2) is reported as > 40 µM and the EC50 (Plasmodium falciparum [1]) is reported as > 11 µM.
In the case of `CC(C(=O)N1CCOCC1)N1CCN(S(=O)(=O)c2ccc(C(C)(C)C)cc2)CC1` (configuration not stated), the EC50 (HepG2) is reported as > 40 µM and the EC50 (Plasmodium falciparum [1]) is reported as 4.4 µM.
With `CC(C(=O)N1CCCC1)N1CCN(S(=O)(=O)c2ccc(C3CCCC3)cc2)CC1` (configuration not stated) the EC50 (Plasmodium falciparum [1]) was > 10 µM.
For `CC(C)(C)c1ccc(S(=O)(=O)N2CCN(C(C(=O)N3CCCC3)c3ccccc3)CC2)cc1` (configuration not stated), the EC50 (HepG2) was > 40 µM and the EC50 (Plasmodium falciparum [1]) was 5.1 µM.
In the case of `CC(C(=O)N1CCCC1)N1C[C@@H]2CN(S(=O)(=O)c3ccc(C(C)(C)C)cc3)C[C@@H]2C1` (some centres not stated), the EC50 (HepG2) is reported as > 40 µM and the EC50 (Plasmodium falciparum [1]) is reported as 4.3 µM.
Work on `CC(C(=O)N(C)CCc1ccccc1)N1CCN(S(=O)(=O)c2ccc(C(C)(C)C)cc2)CC1` (configuration not stated) yielded an EC50 (HepG2) of 17 µM and an EC50 (Plasmodium falciparum [1]) of 2.1 µM.
With `CC(C(=O)N1CCc2ccccc2C12CCCC2)N1CCN(S(=O)(=O)c2ccc(C(C)(C)C)cc2)CC1` (configuration not stated) the EC50 (HepG2) was > 40 µM and the EC50 (Plasmodium falciparum [1]) was 0.81 µM.
For `C[C@@H](C(=O)N1CCCC1)N1CCN(S(=O)(=O)c2ccc([Si](C)(C)C)cc2)CC1`, the EC50 (HepG2) was > 40 µM, the microsomal CLint at 1 µM [10] was > 866 µL/min/mg and the EC50 (Plasmodium falciparum [1]) was 0.49 µM.
With `CC(C(=O)N1CCCC1)N1C[C@@H]2C[C@H]1CN2S(=O)(=O)c1ccc(C(C)(C)C)cc1` (mixture of isomers) the EC50 (HepG2) was > 40 µM and the EC50 (Plasmodium falciparum [1]) was > 10 µM.
`C[C@H]1[C@H](OC(=O)CCC(=O)O)O[C@@H]2O[C@@]3(C)CC[C@H]4[C@H](C)CC[C@@H]1[C@@]24OO3` [ARTESUNATE] gave an EC50 (Plasmodium falciparum [2]) of 0.024 µM, an EC50 (Plasmodium falciparum [7]) of 0.002 µM and an EC50 (Plasmodium falciparum [1]) of 8 µM.
